Key:
Cerebellum [1] = assay: Biodistribution in Sprague-Dawley rat cerebellum at 350 uCi, iv after 30 mins; assay type: ADME, organism-based; conditions: in vivo, 0.5 h
Kidney [2] = assay: Biodistribution in Sprague-Dawley rat kidney at 350 uCi, iv after 30 mins in the presence of cyclosporin A; assay type: ADME, organism-based; conditions: in vivo, 0.5 h
Pancreas [3] = assay: Biodistribution in Sprague-Dawley rat pancreas at 350 uCi, iv after 30 mins; assay type: ADME, organism-based; conditions: in vivo, 0.5 h
Hippocampus [4] = assay: Biodistribution in Sprague-Dawley rat hippocampus at 350 uCi, iv after 30 mins; assay type: ADME, organism-based; conditions: in vivo, 0.5 h
Thalamus [5] = assay: Biodistribution in Sprague-Dawley rat thalamus at 350 uCi, iv after 30 mins; assay type: ADME, organism-based; conditions: in vivo, 0.5 h
Spleen [6] = assay: Biodistribution in Sprague-Dawley rat spleen at 350 uCi, iv after 30 mins in the presence of cyclosporin A; assay type: ADME, organism-based; conditions: in vivo, 0.5 h
Muscle tissue [7] = assay: Biodistribution in Sprague-Dawley rat muscle at 350 uCi, iv after 30 mins; assay type: ADME, organism-based; conditions: in vivo, 0.5 h
Lung [8] = assay: Biodistribution in Sprague-Dawley rat lung at 350 uCi, iv after 5 mins; assay type: ADME, organism-based; conditions: in vivo
Pancreas [9] = assay: Biodistribution in Sprague-Dawley rat pancreas at 350 uCi, iv after 30 mins in the presence of cyclosporin A; assay type: ADME, organism-based; conditions: in vivo, 0.5 h
Hippocampus [10] = assay: Biodistribution in Sprague-Dawley rat hippocampus at 350 uCi, iv after 30 mins in presence of cyclosporin A; assay type: ADME, organism-based; conditions: in vivo, 0.5 h
Rattus norvegicus [11] = assay: Biodistribution in Sprague-Dawley rat fat at 350 uCi, iv after 5 mins; assay type: ADME, organism-based, Adipose tissue; conditions: in vivo
Heart [12] = assay: Biodistribution in Sprague-Dawley rat heart at 350 uCi, iv after 30 mins; assay type: ADME, organism-based; conditions: in vivo, 0.5 h
Kidney [13] = assay: Biodistribution in Sprague-Dawley rat kidney at 350 uCi, iv after 30 mins; assay type: ADME, organism-based; conditions: in vivo, 0.5 h
Blood [14] = assay: Biodistribution in Sprague-Dawley rat blood at 350 uCi, iv after 30 mins in presence of cyclosporin A; assay type: ADME, organism-based; conditions: in vivo, 0.5 h
Brain [15] = assay: (§1) Biodistribution in Sprague-Dawley rat brain at 350 uCi, iv after 30 mins; assay type: ADME, organism-based; conditions: in vivo, 0.5 h
Cortex [16] = assay: Biodistribution in Sprague-Dawley rat cortex at 350 uCi, iv after 30 mins in presence of cyclosporin A; assay type: ADME, organism-based; conditions: in vivo, 0.5 h
Macaca fascicularis = assay: Ratio of drug level in cynomolgus monkey […] at 5 to 7 mCi, iv after 70 mins; conditions: in vivo
Liver [17] = assay: Biodistribution in Sprague-Dawley rat liver at 350 uCi, iv after 5 mins; assay type: ADME, organism-based; conditions: in vivo
[18] = target: T1, Vesicular acetylcholine transporter (Homo sapiens, UniProt Q16572); assay: Displacement of (-)-[3H]vesamicol from human VAChT expressed in rat PC12 cell membrane after 20 hrs; assay type: cell membranes, PC-12
T1 sequence (Q16572 whole entry): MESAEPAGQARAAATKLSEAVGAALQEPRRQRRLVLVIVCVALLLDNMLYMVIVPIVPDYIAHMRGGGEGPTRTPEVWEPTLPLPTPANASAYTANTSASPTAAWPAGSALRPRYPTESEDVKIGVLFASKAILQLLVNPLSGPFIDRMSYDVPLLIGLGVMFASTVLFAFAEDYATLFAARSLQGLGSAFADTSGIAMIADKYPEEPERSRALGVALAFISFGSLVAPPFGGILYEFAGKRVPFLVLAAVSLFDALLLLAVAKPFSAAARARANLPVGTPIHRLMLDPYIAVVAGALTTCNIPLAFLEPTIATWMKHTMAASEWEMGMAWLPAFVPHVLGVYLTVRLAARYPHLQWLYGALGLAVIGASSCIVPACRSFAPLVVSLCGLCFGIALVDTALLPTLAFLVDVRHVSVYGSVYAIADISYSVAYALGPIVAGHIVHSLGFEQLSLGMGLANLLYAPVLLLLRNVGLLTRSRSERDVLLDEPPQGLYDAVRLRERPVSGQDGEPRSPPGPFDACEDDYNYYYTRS

Liver [19] = assay: Biodistribution in Sprague-Dawley rat liver at 350 uCi, iv after 30 mins in presence of cyclosporin A; assay type: ADME, organism-based; conditions: in vivo, 0.5 h
Lung [20] = assay: Biodistribution in Sprague-Dawley rat lung at 350 uCi, iv after 30 mins in presence of cyclosporin A; assay type: ADME, organism-based; conditions: in vivo, 0.5 h
Spleen [21] = assay: Biodistribution in Sprague-Dawley rat spleen at 350 uCi, iv after 5 mins; assay type: ADME, organism-based; conditions: in vivo
Pancreas [22] = assay: Biodistribution in Sprague-Dawley rat pancreas at 350 uCi, iv after 5 mins; assay type: ADME, organism-based; conditions: in vivo
[23] = Displacement of [3H]DTG from sigma 2 receptor in rat liver membrane homogenates after 120 mins by scintillation counting analysis; assay type: cell membranes
How it was run: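 Rat liver membrane homogenate (~300 µg protein) with ~5 nM [3H]DTG plus 1 µM (+)-pentazocine to block sigma-1 sites, 120 min at room temperature, pH 7.4 Tris buffer. Nonspecific binding taken with 10 µM haloperidol. Filtration and scintillation counting.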

[24] = Biodistribution in cynomolgus monkey striatum at 5 to 7 mCi, iv up to 100 mins by microPET analysis; assay type: ADME, organism-based, Macaca fascicularis; conditions: in vivo
How it was run: (§2)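 Male cynomolgus monkeys (4–6 kg) were fasted 12 h, induced with ketamine (10 mg/kg) and glycopyrrolate (0.13 mg/kg) i.m., intubated and kept on 0.75–2.0% isoflurane. After attenuation-correction transmission scans, 5–7 mCi of tracer was given via venous catheter and a 100 min dynamic microPET scan was acquired. MRI-coregistered regions of interest yielded time-activity curves; n = 3.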

Kidney [25] = assay: Biodistribution in Sprague-Dawley rat kidney at 350 uCi, iv after 5 mins; assay type: ADME, organism-based; conditions: in vivo
Rattus norvegicus [26] = assay: Biodistribution in Sprague-Dawley rat fat at 350 uCi, iv after 30 mins; assay type: ADME, organism-based, Adipose tissue; conditions: in vivo, 0.5 h
Rattus norvegicus [27] = assay: Biodistribution in Sprague-Dawley rat fat at 350 uCi, iv after 30 mins in the presence of cyclosporin A; assay type: ADME, organism-based, Adipose tissue; conditions: in vivo, 0.5 h
Brain [28] = assay: Biodistribution in Sprague-Dawley rat brain at 350 uCi, iv after 30 mins in presence of cyclosporin A; assay type: ADME, organism-based; conditions: in vivo, 0.5 h
[29] = Biodistribution in cynomolgus monkey striatum at 5 to 7 mCi, iv after 10 mins by microPET analysis; assay type: ADME, organism-based, Macaca fascicularis; conditions: in vivo; how it was run: as §2
Blood [30] = assay: Biodistribution in Sprague-Dawley rat blood at 350 uCi, iv after 30 mins; assay type: ADME, organism-based; conditions: in vivo, 0.5 h
Brain [31] = assay: Ratio of drug uptake in Sprague-Dawley rat brain in absence of cyclosporin A to drug uptake in Sprague-Dawley rat brain in presence of cyclosporin A; assay type: ADME, tissue-based; conditions: in vivo
How it was run: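 Cyclosporine A (Sandimmune diluted 1:1 with saline) was given i.v. at 25 mg/kg 30 min before the radioligand. Rats were euthanized 30 min after tracer injection. Groups were compared with controls by Student t test (n=4).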

Thalamus [32] = assay: Biodistribution in Sprague-Dawley rat thalamus at 350 uCi, iv after 30 mins in presence of cyclosporin A; assay type: ADME, organism-based; conditions: in vivo, 0.5 h
Cerebellum [33] = assay: Biodistribution in Sprague-Dawley rat cerebellum at 350 uCi, iv after 30 mins in presence of cyclosporin A; assay type: ADME, organism-based; conditions: in vivo, 0.5 h
Heart [34] = assay: Biodistribution in Sprague-Dawley rat heart at 350 uCi, iv after 30 mins in presence of cyclosporin A; assay type: ADME, organism-based; conditions: in vivo, 0.5 h
Lung [35] = assay: Biodistribution in Sprague-Dawley rat lung at 350 uCi, iv after 30 mins; assay type: ADME, organism-based; conditions: in vivo, 0.5 h
Cortex [36] = assay: Biodistribution in Sprague-Dawley rat cortex at 350 uCi, iv after 30 mins; assay type: ADME, organism-based; conditions: in vivo, 0.5 h
Liver [37] = assay: Biodistribution in Sprague-Dawley rat liver at 350 uCi, iv after 30 mins; assay type: ADME, organism-based; conditions: in vivo, 0.5 h
Rattus norvegicus [38] = assay: Biodistribution in Sprague-Dawley rat brain stem at 350 uCi, iv after 30 mins; assay type: ADME, organism-based; conditions: in vivo, 0.5 h
Blood [39] = assay: Biodistribution in Sprague-Dawley rat blood at 350 uCi, iv after 5 mins; assay type: ADME, organism-based; conditions: in vivo
Muscle tissue [40] = assay: Biodistribution in Sprague-Dawley rat muscle at 350 uCi, iv after 5 mins; assay type: ADME, organism-based; conditions: in vivo
Muscle tissue [41] = assay: Biodistribution in Sprague-Dawley rat muscle at 350 uCi, iv after 30 mins in presence of cyclosporin A; assay type: ADME, organism-based; conditions: in vivo, 0.5 h
[42] = target: Sigma non-opioid intracellular receptor 1 (Cavia porcellus, UniProt Q60492); assay: Displacement of (+)- [3H]pentazocine from sigma 1 receptor expressed in guinea pig brain membrane homogenates by scintillation counting analysis; assay type: cell membranes
Sequence of Sigma non-opioid intracellular receptor 1 (Q60492 whole entry): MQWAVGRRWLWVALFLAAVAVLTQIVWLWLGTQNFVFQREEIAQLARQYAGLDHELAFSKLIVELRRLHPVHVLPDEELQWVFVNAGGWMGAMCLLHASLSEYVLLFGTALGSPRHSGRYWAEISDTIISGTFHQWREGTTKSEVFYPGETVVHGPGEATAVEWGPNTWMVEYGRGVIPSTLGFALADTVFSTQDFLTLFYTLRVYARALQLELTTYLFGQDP

Striatum [43] = assay: Biodistribution in Sprague-Dawley rat striatum at 350 uCi, iv after 30 mins in presence of cyclosporin A; assay type: ADME, organism-based; conditions: in vivo, 0.5 h
Brain [44] = assay: as §1; assay type: ADME, organism-based; conditions: in vivo, 0.5 h; remark: listed apart in the source
Striatum [45] = assay: Biodistribution in Sprague-Dawley rat striatum at 350 uCi, iv after 30 mins; assay type: ADME, organism-based; conditions: in vivo, 0.5 h
Brain [46] = assay: Biodistribution in Sprague-Dawley rat brain at 350 uCi, iv after 5 mins; assay type: ADME, organism-based; conditions: in vivo
Spleen [47] = assay: Biodistribution in Sprague-Dawley rat spleen at 350 uCi, iv after 30 mins; assay type: ADME, organism-based; conditions: in vivo, 0.5 h
Rattus norvegicus [48] = assay: Biodistribution in Sprague-Dawley rat brain stem at 350 uCi, iv after 30 mins in presence of cyclosporin A; assay type: ADME, organism-based; conditions: in vivo, 0.5 h
Heart [49] = assay: Biodistribution in Sprague-Dawley rat heart at 350 uCi, iv after 5 mins; assay type: ADME, organism-based; conditions: in vivo
Brain [50] = assay: Biodistribution in Sprague-Dawley rat brain at 350 uCi, iv after 30 mins in the presence of cyclosporin A; assay type: ADME, organism-based; conditions: in vivo, 0.5 h

[11CH3]Nc1ccc(C(=O)C2CCN([C@H]3Cc4ccccc4C[C@@H]3O)CC2)cc1
Drug uptake (Cerebellum [1]): 0.157 % ID/g | Drug uptake (Kidney [2]): 1.21 % ID/g | Drug uptake (Pancreas [3]): Active | Drug uptake (Hippocampus [4]): 0.265 % ID/g | Drug uptake (Thalamus [5]): 0.293 % ID/g | Drug uptake (Spleen [6]): Active | Drug uptake (Muscle tissue [7]): Active | Drug uptake (Lung [8]): 1.77 % ID/g | Drug uptake (Pancreas [9]): Active | Drug uptake (Hippocampus [10]): 0.562 % ID/g | Drug uptake (Rattus norvegicus [11]): 0.18 % ID/g | Drug uptake (Heart [12]): Active | Drug uptake (Kidney [13]): Active | Drug uptake (Blood [14]): Active | Drug uptake (Brain [15]): 0.272 % ID/g | Drug uptake (Cortex [16]): 0.637 % ID/g | Ratio (Macaca fascicularis): > 2.5 | Drug uptake (Liver [17]): 3.45 % ID/g | Ki [18]: 0.78 nM | Drug uptake (Liver [19]): Active | Drug uptake (Lung [20]): Active | Drug uptake (Spleen [21]): 1.19 % ID/g | Drug uptake (Pancreas [22]): 0.89 % ID/g | Ki [23]: 11400 nM | Drug uptake [24]: Active | Drug uptake (Kidney [25]): 1.47 % ID/g | Drug uptake (Rattus norvegicus [26]): Active | Drug uptake (Rattus norvegicus [27]): Active | Drug uptake (Brain [28]): 0.596 % ID/g | Drug uptake [29]: Active | Drug uptake (Blood [30]): Active | Ratio (Brain [31]): 2.2 | Drug uptake (Thalamus [32]): 0.6 % ID/g | Drug uptake (Cerebellum [33]): 0.404 % ID/g | Drug uptake (Heart [34]): Active | Drug uptake (Lung [35]): Active | Drug uptake (Cortex [36]): 0.262 % ID/g | Drug uptake (Liver [37]): 2.44 % ID/g | Drug uptake (Rattus norvegicus [38]): 0.245 % ID/g | Drug uptake (Blood [39]): 0.34 % ID/g | Drug uptake (Muscle tissue [40]): 0.22 % ID/g | Drug uptake (Muscle tissue [41]): Active | Ki [42]: 992 nM | Drug uptake (Striatum [43]): 1.02 % ID/g | Drug uptake (Brain [44]): Active | Drug uptake (Striatum [45]): 0.593 % ID/g | Drug uptake (Brain [46]): 0.57 % ID/g | Drug uptake (Spleen [47]): Active | Drug uptake (Rattus norvegicus [48]): 0.577 % ID/g | Drug uptake (Heart [49]): 0.49 % ID/g | Drug uptake (Brain [50]): Active

Reference: ChEMBL document CHEMBL2406932, “Heteroaromatic and aniline derivatives of piperidines as potent ligands for vesicular acetylcholine transporter” (J Med Chem, 2013)
